Measured values: ChEMBL document CHEMBL4627259, “Discovery of LY3325656: A GPR142 agonist suitable for clinical testing in human” (Bioorg Med Chem Lett, 2020)

What was measured:
[1] = biological target: T1, Probable G-protein coupled receptor 142 (Homo sapiens) (UniProt Q7Z601); test: Agonist activity at human GPR142 receptor expressed in HEK293 cells assessed as accumulation of inositol phosphate at 30 uM to 1 nM incubated for 1 hr followed by IP1-d2 addition by HTRF assay relative to control; format: functional, cell-based
T1 sequence (whole entry): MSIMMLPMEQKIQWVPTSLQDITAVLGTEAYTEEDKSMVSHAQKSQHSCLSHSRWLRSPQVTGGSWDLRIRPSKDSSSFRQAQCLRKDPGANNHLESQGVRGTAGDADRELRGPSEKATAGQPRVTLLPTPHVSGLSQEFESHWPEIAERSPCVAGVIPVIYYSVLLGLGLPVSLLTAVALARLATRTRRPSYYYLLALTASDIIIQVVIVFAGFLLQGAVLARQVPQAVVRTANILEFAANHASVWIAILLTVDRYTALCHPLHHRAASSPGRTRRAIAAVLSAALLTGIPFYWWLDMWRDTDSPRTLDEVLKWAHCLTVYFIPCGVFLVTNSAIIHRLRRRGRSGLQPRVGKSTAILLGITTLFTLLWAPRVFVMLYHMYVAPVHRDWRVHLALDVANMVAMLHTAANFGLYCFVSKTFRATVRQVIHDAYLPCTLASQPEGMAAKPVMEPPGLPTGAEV
Method in brief: (§1)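 HEK293 cells stably expressing human GPR142 (DMEM, 10% FBS, 800 ug/mL G418, 37 °C, 5% CO2), seeded 5000 cells/well and left 18 h to attach. Compounds added at 30 uM to 1 nM, 1 h incubation in HBSS (+Ca, +Mg), 0.1% BSA, 50 mM LiCl, 20 mM HEPES pH 7.2. IP-1 HTRF read-out: IP1-d2 then cryptate, 1 h at 25 °C, 665/620 nm ratio converted via IP-1 standard curve; EC50 by 4-parameter logistic fit.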

[2] = Drug metabolism in human microsomes assessed as drug turnover at 20 uM measured after 30 mins by LCMS analysis; format: ADME, Microsome; conditions: read-out: Drug metabolism
Method in brief: (§2)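 High-throughput microsomal stability: compound at 20 uM incubated with mouse, rat, dog or human liver microsomes at 37 °C; percent parent remaining measured after 30 min and reported as % turnover.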

[3] = Drug metabolism in dog microsomes assessed as drug turnover at 20 uM measured after 30 mins by LCMS analysis; format: ADME, Canis lupus familiaris, Microsome; conditions: read-out: Drug metabolism; method in brief: as §2
[4] = biological target: T2, Probable G-protein coupled receptor 142 (Homo sapiens, UniProt Q7Z601); test: Agonist activity at human GPR142 receptor expressed in HEK293 cells assessed as accumulation of inositol phosphate incubated for 1 hr followed by IP1-d2 addition by HTRF assay; format: functional, cell-based; method in brief: as §1
T2 sequence (Q7Z601 whole entry): T1 sequence (whole entry)

[5] = Drug metabolism in mouse microsomes assessed as drug turnover at 20 uM measured after 30 mins by LCMS analysis; format: ADME, Microsome; conditions: read-out: Drug metabolism; method in brief: as §2
[6] = Drug metabolism in rat microsomes assessed as drug turnover at 20 uM measured after 30 mins by LCMS analysis; format: ADME, Microsome; conditions: read-out: Drug metabolism; method in brief: as §2
CYP3A4 = CYP3A4 (Homo sapiens, UniProt P08684); test: Inhibition of CYP3A4 (unknown origin) at 10 uM relative to control; format: ADME
[7] = Oral bioavailability in rat at 10 mg/kg; format: ADME, organism-based; conditions: in vivo
[8] = Clearance in dog at 1 mg/kg, iv or 5 mg/kg, po; format: ADME, organism-based, Canis lupus familiaris; conditions: in vivo
[9] = Volume of distribution at steady state in rat at 1 mg/kg, iv or 10 mg/kg, po; format: ADME, organism-based; conditions: in vivo, read-out: Vdss
[10] = Volume of distribution at steady state in dog at 1 mg/kg, iv or 5 mg/kg, po; format: ADME, organism-based, Canis lupus familiaris; conditions: in vivo, read-out: Vdss
CYP2D6 = CYP2D6 (Homo sapiens, UniProt P10635); test: Inhibition of CYP2D6 (unknown origin) at 10 uM relative to control; format: ADME
[11] = Clearance in rat at 1 mg/kg, iv or 10 mg/kg, po; format: ADME, organism-based; conditions: in vivo
CYP2C9 = CYP2C9 (Homo sapiens, UniProt P11712); test: Inhibition of CYP2C9 (unknown origin) at 10 uM relative to control; format: ADME
[12] = Oral bioavailability in dog at 5 mg/kg; format: ADME, organism-based, Canis lupus familiaris; conditions: in vivo

Chain of CYP2D6 (P10635 whole entry): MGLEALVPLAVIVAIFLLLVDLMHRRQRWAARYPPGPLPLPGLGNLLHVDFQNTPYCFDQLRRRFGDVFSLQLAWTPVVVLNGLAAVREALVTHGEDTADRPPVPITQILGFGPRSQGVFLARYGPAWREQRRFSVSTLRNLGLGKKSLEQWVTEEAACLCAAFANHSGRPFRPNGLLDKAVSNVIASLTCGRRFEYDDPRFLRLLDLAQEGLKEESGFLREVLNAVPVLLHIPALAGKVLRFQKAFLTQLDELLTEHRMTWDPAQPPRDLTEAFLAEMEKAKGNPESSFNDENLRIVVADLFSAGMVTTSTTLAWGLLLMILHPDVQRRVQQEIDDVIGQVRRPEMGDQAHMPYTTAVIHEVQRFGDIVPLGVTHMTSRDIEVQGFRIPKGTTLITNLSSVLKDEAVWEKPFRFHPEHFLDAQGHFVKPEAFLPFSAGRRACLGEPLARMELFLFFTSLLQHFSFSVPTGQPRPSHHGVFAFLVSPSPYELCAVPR
Chain of CYP2C9 (P11712 whole entry): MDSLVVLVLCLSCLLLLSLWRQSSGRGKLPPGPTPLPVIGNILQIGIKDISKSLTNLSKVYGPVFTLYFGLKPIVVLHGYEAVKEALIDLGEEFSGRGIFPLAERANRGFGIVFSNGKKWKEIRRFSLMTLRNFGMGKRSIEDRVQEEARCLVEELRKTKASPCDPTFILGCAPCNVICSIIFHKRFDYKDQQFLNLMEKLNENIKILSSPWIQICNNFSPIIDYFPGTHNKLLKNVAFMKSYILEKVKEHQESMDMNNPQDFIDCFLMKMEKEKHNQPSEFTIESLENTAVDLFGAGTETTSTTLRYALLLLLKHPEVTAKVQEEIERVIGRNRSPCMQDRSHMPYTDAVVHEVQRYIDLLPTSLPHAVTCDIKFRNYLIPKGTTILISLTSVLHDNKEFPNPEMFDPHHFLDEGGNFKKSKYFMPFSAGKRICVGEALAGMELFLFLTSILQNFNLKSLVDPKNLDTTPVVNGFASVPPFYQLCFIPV
Chain of CYP3A4 (P08684 whole entry): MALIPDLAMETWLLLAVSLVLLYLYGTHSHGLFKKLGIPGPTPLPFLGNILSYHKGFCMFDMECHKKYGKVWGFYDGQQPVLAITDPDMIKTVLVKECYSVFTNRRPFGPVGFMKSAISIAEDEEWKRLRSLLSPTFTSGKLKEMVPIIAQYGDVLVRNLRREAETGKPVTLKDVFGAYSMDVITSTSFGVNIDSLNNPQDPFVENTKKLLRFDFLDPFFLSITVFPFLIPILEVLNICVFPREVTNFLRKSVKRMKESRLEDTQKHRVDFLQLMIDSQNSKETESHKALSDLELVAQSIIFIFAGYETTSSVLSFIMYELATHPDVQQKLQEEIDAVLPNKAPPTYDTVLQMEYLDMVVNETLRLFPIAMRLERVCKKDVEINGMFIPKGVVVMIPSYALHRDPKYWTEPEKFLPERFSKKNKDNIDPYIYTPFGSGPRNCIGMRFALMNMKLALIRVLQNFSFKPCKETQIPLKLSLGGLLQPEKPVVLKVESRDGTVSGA

| SMILES | Emax [1] [%] | metabolised at 0.5 h, 20 µM [2] [%] | metabolised at 0.5 h, 20 µM [3] [%] | EC50 [4] [nM] | metabolised at 0.5 h, 20 µM [5] [%] | metabolised at 0.5 h, 20 µM [6] [%] | inhibition at 10 µM (CYP3A4) [%] | bioavailability [7] [%] | clearance [8] [mL/min/kg] | Vd [9] [L/kg] | Vd [10] [L/kg] | inhibition at 10 µM (CYP2D6) [%] | clearance [11] [mL/min/kg] | inhibition at 10 µM (CYP2C9) [%] | bioavailability [12] [%] |
| --- | --- | --- | --- | --- | --- | --- | --- | --- | --- | --- | --- | --- | --- | --- | --- |
| Cc1ncn(CC2CN(C)C2)c1NC(=O)[C@H]1CCC[C@@H](N(C)C(=O)c2cccc(C(F)(F)F)c2)C1 | 103 | 20 | 24 | 147 | 38 | 29 | – | – | – | – | – | – | – | – | – |
| CN(C(=O)c1cccc(C(F)(F)F)c1)[C@@H]1CCO[C@H](c2nnc(-c3cnc4n3CCC4)[nH]2)C1 | 107 | 18 | 7 | 53 | 39 | 16 | – | – | – | – | – | – | – | – | – |
| Cc1ncn(C)c1-c1nnc([C@@H]2C[C@H](N(C)C(=O)c3cccc(OC(F)(F)F)c3)CCO2)[nH]1 | – | 10 | 16 | – | 39 | 14 | – | – | – | – | – | – | – | – | – |
| Cc1ncn(C)c1-c1nnc([C@@H]2C[C@H](N(C)C(=O)c3cccc(Cl)c3)CCO2)[nH]1 | – | 7 | 16 | – | 17 | 15 | – | – | – | – | – | – | – | – | – |
| Cc1ncn(CC(F)F)c1NC(=O)[C@H]1CCC[C@@H](N(C)C(=O)c2cccc(Cl)c2)C1 | 99 | 51 | 19 | 104 | 54 | 79 | – | – | – | – | – | – | – | – | – |
| Cc1ncn(CC2CC2)c1NC(=O)[C@H]1CCC[C@@H](N(C)C(=O)c2cccc(C(F)(F)F)c2)C1 | 118 | 72 | 66 | 52 | 97 | 88 | – | – | – | – | – | – | – | – | – |
| Cc1ncn(CC(F)(F)F)c1NC(=O)[C@H]1CCC[C@@H](N(C)C(=O)c2cccc(OC(F)(F)F)c2)C1 | 114 | 76 | 51 | 110 | 86 | 56 | – | – | – | – | – | – | – | – | – |
| Cc1ncn(C)c1NC(=O)[C@H]1CCC[C@@H](N(C)C(=O)c2cccc(OC(F)(F)F)c2)C1 | 104 | 42 | 40 | 71 | 90 | 37 | – | – | – | – | – | – | – | – | – |
| Cc1ncn(CCN2CCOCC2)c1NC(=O)[C@H]1CCC[C@@H](N(C)C(=O)c2cccc(C(F)(F)F)c2)C1 | 97 | 38 | 19 | 51 | 67 | 63 | – | – | – | – | – | – | – | – | – |
| Cc1ncn(CC(F)F)c1NC(=O)[C@H]1CCC[C@@H](N(C)C(=O)c2cccc(C(F)(F)F)c2)C1 | 105 | 58 | 38 | 63 | 64 | 59 | – | – | – | – | – | – | – | – | – |
| Cc1ncn(CC(F)(F)F)c1NC(=O)[C@H]1CCC[C@@H](N(C)C(=O)c2cccc(C(F)(F)F)c2)C1 | 114 | 62 | 38 | 81 | 67 | 59 | – | – | – | – | – | – | – | – | – |
| Cc1ncn(CC#N)c1NC(=O)[C@H]1CCC[C@@H](N(C)C(=O)c2cccc(C(F)(F)F)c2)C1 | 96 | 26 | 6 | 93 | 56 | 21 | – | – | – | – | – | – | – | – | – |
| Cc1nc[nH]c1-c1nnc([C@H]2CCC[C@@H](N(C)C(=O)c3cccc(C(F)(F)F)c3)C2)[nH]1 | 101 | 13 | 9 | 76 | 36 | 36 | – | – | – | – | – | – | – | – | – |
| CN(C(=O)c1cccc(C(F)(F)F)c1)[C@@H]1CCO[C@H](c2nnc(-c3cnc4n3CCOC4)[nH]2)C1 | 108 | 12 | 17 | 102 | 27 | 28 | – | – | – | – | – | – | – | – | – |

Further compounds by falling EC50 [4], results first:

| Emax [1] [%] | metabolised at 0.5 h, 20 µM [2] [%] | metabolised at 0.5 h, 20 µM [3] [%] | EC50 [4] [nM] | metabolised at 0.5 h, 20 µM [5] [%] | metabolised at 0.5 h, 20 µM [6] [%] | inhibition at 10 µM (CYP3A4) [%] | bioavailability [7] [%] | clearance [8] [mL/min/kg] | Vd [9] [L/kg] | Vd [10] [L/kg] | inhibition at 10 µM (CYP2D6) [%] | clearance [11] [mL/min/kg] | inhibition at 10 µM (CYP2C9) [%] | bioavailability [12] [%] | SMILES |
| --- | --- | --- | --- | --- | --- | --- | --- | --- | --- | --- | --- | --- | --- | --- | --- |
| 98 | 69 | 22 | 46 | 53 | 41 | – | – | – | – | – | – | – | – | – | Cc1ncc(-c2nnc([C@H]3CCC[C@@H](N(C)C(=O)c4cccc(C(F)(F)F)c4)C3)[nH]2)n1C |
| 109 | 90 | 83 | 41 | 82 | 67 | – | – | – | – | – | – | – | – | – | Cc1ncn(CC(F)F)c1-c1nnc([C@H]2CCC[C@@H](N(C)C(=O)c3cccc(C(F)(F)F)c3)C2)[nH]1 |
| 102 | 29 | 46 | 35 | 66 | 23 | – | – | – | – | – | – | – | – | – | CN(C(=O)c1cccc(Cl)c1)[C@@H]1CCO[C@H](c2nnc(-c3cnc4ccccn34)[nH]2)C1 |
| 102 | 84 | 52 | 32 | 70 | 80 | – | – | – | – | – | – | – | – | – | CN(C(=O)c1cccc(C(F)(F)F)c1)[C@@H]1CCC[C@H](c2nnc(-c3cnc4n3CCOC4)[nH]2)C1 |
| 115 | 48 | 33 | 31 | 76 | 52 | – | – | – | – | – | – | – | – | – | Cc1ncn(C(C)C)c1NC(=O)[C@H]1CCC[C@@H](N(C)C(=O)c2cccc(C(F)(F)F)c2)C1 |
| 121 | 82 | 48 | 16 | 46 | 13 | – | – | – | – | – | – | – | – | – | Cc1ncn(C2CCC2)c1-c1nnc([C@@H]2C[C@H](N(C)C(=O)c3cccc(C(F)(F)F)c3)CCO2)[nH]1 |
| 123 | 69 | 63 | 14 | 83 | 64 | – | – | – | – | – | – | – | – | – | Cc1ncn(CC2CC2)c1-c1nnc([C@@H]2C[C@H](N(C)C(=O)c3cccc(C(F)(F)F)c3)CCO2)[nH]1 |
| 111 | 26 | 33 | 14 | 39 | 55 | 3.3 | 29 | 8.8 | 1 | 0.9 | 0 | 40.1 | 0 | 86 | Cc1ncn(C)c1-c1nnc([C@H]2CCC[C@@H](N(C)C(=O)c3cccc(Cl)c3)C2)[nH]1 |
| 117 | 67 | 46 | 11 | 64 | 43 | – | – | – | – | – | – | – | – | – | Cc1ncn(C)c1-c1nnc([C@H]2CCC[C@@H](N(C)C(=O)c3cccc(C(F)(F)F)c3)C2)[nH]1 |
